Most compounds without a hit are left out; they make up all but 3.6% or so of the library.
AHR activator: activators of human aryl hydrocarbon receptor. actives 2.5% (n = 320,000). AHR-responsive luciferase reporter cells, luminescence. AID 2796. activation, % at 5 µM. P35869; in the data active means activation above about 47%;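 further: 0% = vehicle wells and 100% = reference agonist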
HSF1 inhib: HSF1 inhibition. NIH3T3-HGL HSE-luciferase, MG132-induced, luminescence 8 h; hits give low values. actives 0.77% (n = 300,000). activity change, negative = inhibition, % at 7.5 µM (by protocol);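 active means more than half of replicate wells show activity change below -50%, luminescence cut by over half; inconclusive means some wells, but at most half, below -50%; inactive means no replicate well below -50%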;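 further: luciferase reports HSF-1 transcriptional activity via heat shock element; 0% = median of DMSO wells and -100% = zero luminescence signal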
Hsp70 act: Hsp70 transcriptional activation, primary screen | HeLa Hsp70 promoter luciferase reporter, luminescence; scaled: vehicle 0, proteasome-inhibitor control 100% | activation, % at 10 µM | actives 0.04% (n = 200,000);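 active means activation above the mean across all tested compounds plus 3 SD, cutoff set per campaign, cut at about 5.5% in these data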;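 further: 100% = MG132 at 30 µM as the positive control and 0% = DMSO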
STAT3 activator: STAT3 signaling activation | actives 0.91% (n = 190,000) | activation (% of control), % at 5.6 µM | U3A cells, IL-6 STAT3-luciferase reporter, luminescence; 100% = signal with IL-6 EC80 alone;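 active means activation above the screen-wide mean of compound activation plus 3 SD, cut at about 130% in these data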;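 further: 0% = background luminescence of wells with medium and substrate only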
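Test system: STAT3-luciferase reporter U3A cells; Detection: reporter luminescence signal; Times: 1 h compound pre-exposure, 6 h IL-6 stimulation, 37 °C; Benchmarks: IL-6-only high control; Also added: IL-6 stimulus at 33 ng/mL final.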
PERK inh: inhibitors of human PERK kinase. Q9NZJ5. CHO PERK-DD fusion, SEAP luminescence translation reporter. inhibition, % at 5.6 µM. actives 0.17% (n = 220,000). AID 1416;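 active means inhibition above the mean inhibition of all tested compounds plus 3 SD, set separately per screening campaign, cut at about 2.9% in these data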;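 further: PERK kinase domain activated by AP20187 dimerizer at 100 nM; 0% = DMSO with dimerizer and 100% = rapamycin at 8.4 µM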
PolyA inhibitor: blocks polyadenylation in yeast reporter cells; S. cerevisiae SKY197-pL101 polyadenylation reporter, beta-gal luminescence; efflux-impaired pdr1/pdr3 knockout yeast; score 100 = 6 SD above DMSO; activity score, % at 12 µM; actives 0.02% (n = 300,000);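 active means lowest replicate activity score at least 50, where 100 means six control SD above control mean; inconclusive means lowest score under 50 but half or more replicates reach 50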;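 further: yeast exposed to compound for 9 h at 30 °C; higher score means more reporter readthrough which indicates perturbed polyadenylation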
Starred values were filed as active, the others as inactive; ? = inconclusive; · = no result given.

SMILES | AHR activator | HSF1 inhib | Hsp70 act | STAT3 activator | PERK inh | PolyA inhibitor
Cc1ccc(C(=O)NCCNC(=O)COc2ccccc2Cl)cn1 | -4 | -8 | · | · | · | -12
S=C(NCCc1ccccc1)Nc1c(Cl)cccc1Cl | 2 | 5 | · | · | 1 | 11
CCCCC(=O)Nc1sc(C(=O)N(CC)CC)c(C)c1C(=O)OC | 5 | -88* | 0 | 101 | -1 | 11
CCOC(=O)NCc1ccccc1 | 1 | 5 | · | · | · | 7
Cc1cnc(C(=O)OCC(=O)Nc2cc(-c3cc(C)c(C)cc3C)nn2-c2ccccc2)cn1 | 60* | -5 | · | · | · | -9
COc1cccc2sc(NC(=O)c3ccc(Br)s3)nc12 | 71* | 21 | 1 | 88 | 0 | 6
CC(Sc1nnc(-c2ccncc2)n1C)C(=O)NCC1CCCO1 (configuration not stated) | -1 | 2 | · | · | · | -12
COc1ccccc1-c1sc2cc3c(cc2c1-c1ccc(O)cc1)OCO3 | 24 | · | · | · | · | ·
CC(C)OCCCN(C)C1CCN(S(=O)(=O)c2ccc(-c3cc(C(F)(F)F)no3)s2)CC1 | 0 | -1 | · | · | · | 0
Nc1ccccc1N1C(=O)c2cccc3cccc(c23)C1=O | 67* | 2 | · | · | · | 1
O=C(CNC(=O)c1cccs1)c1ccc([N+](=O)[O-])cc1 | 78* | 6 | 0 | 102 | 1 | -21
Cc1ccc(NC(=O)c2ccc3snnc3c2)cc1 | 63* | 46 | 0 | 93 | 1 | -4
CCN(CC)c1ccc(/C=N/NC(=O)c2ccc3c(c2)OCCO3)cc1 | · | -52* | · | · | · | 14
COc1ccc(CCNC(=O)Cc2cccs2)cc1 | 12 | -55* | 0 | 102 | 0 | 6
O=C(Cc1cccs1)NCc1ccccc1 | 3 | 11 | 0 | 107 | 1 | -12
COc1ccc(/C=C/C(=O)Nc2ccccc2C(=O)O)cc1OC | -8 | -56* | 0 | 78 | 2 | -5
CCCCNc1ccc(C(=O)OCCOCCOCCOCCOCCOCCOCCOCCOCCOC)cc1 | -2 | · | · | · | · | ·
O=C(NNC(=S)Nc1ccccc1Cl)C1CC1 | 5 | -1 | 0 | 100 | 0 | -2
CCOCCCNC(=O)c1cccc(OC2CCN(S(C)(=O)=O)CC2)c1 | 11 | 19 | · | · | · | 20
CSC(=S)N/N=C/c1ccc(N(C)C)cc1 | 51* | 23 | 0 | 100 | 1 | -11
Cc1csc(NC(=O)CSc2nnc(-c3ccoc3C)n2C(C)c2ccccc2)n1 (configuration not stated) | 3 | 15 | · | · | 0 | 4
CCN(CC)C(=O)c1cccc(NC(=O)CC23CC4CC(CC(C4)C2)C3)c1 | -2 | 0 | · | · | · | 0
COc1cccc(CNC(=O)c2ccc(Cl)c(NC3=NC4CS(=O)(=O)CC4S3)c2)c1 (configuration not stated) | 0 | 3 | · | · | · | 1
CC(C)Cn1c(SCC#N)nc2ccccc2c1=O | 2 | 4 | 0 | 106 | 0 | -32
CCCNC(=O)c1cccc(COCC(F)(F)F)c1 | 3 | -63* | 0 | 94 | 0 | -2
SMILES | AHR activator | HSF1 inhib | Hsp70 act | STAT3 activator | PERK inh | PolyA inhibitor
O=C(CC1Nc2ccccc2NC1=O)NCc1cccnc1 (configuration not stated) | 49* | -6 | 0 | 101 | -1 | 4
COc1ccc(NC(=O)c2cc3cc(C)ccc3n2C)c(OC)c1 | 59* | -6 | · | · | · | -7
CCN(CC)CCCN(Cc1cc2cc3c(cc2[nH]c1=O)OCO3)C(=S)Nc1ccccc1 | 49* | -1 | 0 | 109 | 1 | -2
O=C(Cc1cccs1)NCCSc1c(-c2ccc(Cl)cc2)[nH]c2ccccc12 | 51* | 22 | 0 | 129 | 0 | -5
COCCOC(=O)CSc1ncccc1-c1nc2cc(C)c(C)cc2[nH]1 | 13 | · | 0 | 100 | 0 | 4
COc1cc(NC(=O)c2cc3ccccc3cc2OC)ccc1NC(=O)c1cccs1 | -8 | -58* | · | · | · | -15
COc1ccc(/C=N/n2c(=O)[nH]c3c([nH]c4ccc(Cl)cc43)c2=O)cc1CN1CCCCC1 | 17 | -1 | · | · | 2 | 2
Cc1ccc(C2=NN=C(NC(=O)CSc3nnc4c5ccccc5n(C)c4n3)SC2)cc1 | 77* | -43 | -1 | 108 | 0 | 4
CCOC(=O)CN1CC23C=CC(O2)C(C(=O)Nc2ccc4c(c2)OCO4)C3C1=O (configuration not stated) | 70* | 2 | 0 | 105 | 1 | 15
Cc1c(NS(=O)(=O)c2cc(C(=O)NCc3cccnc3)ccc2Cl)c(=O)n(-c2ccccc2)n1C | 1 | · | · | · | · | ·
Cc1csc2c(=O)sc(NC(=O)c3ccc(F)cc3)nc12 | 8 | -4 | · | · | 5.2* | -8
COCCN(C(=S)Nc1cccc(OC)c1)C1CCN(C(C)=O)CC1 | 8 | 9 | 0 | 89 | 1 | 0
Cc1cc(C)nc(N/N=C/c2ccccc2OCc2cccc(Br)c2)n1 | 15 | 5 | 0 | 92 | -1 | -4
Cc1ccc2cc(CN(CC3CCCO3)C(=S)Nc3ccccc3)c(=O)[nH]c2c1C (configuration not stated) | 51* | 5 | 0 | 102 | 0 | 13
CNc1snc(C)c1C(=O)OC(C)C(=O)Nc1ccc(F)cc1 (configuration not stated) | 10 | · | · | · | · | ·
CN(c1ccccc1)S(=O)(=O)c1nnc(NC(=O)COc2ccccc2F)s1 | 1 | -72* | · | · | · | -3
CCCCCCC(=O)Nc1nc(C)c(-c2csc(Nc3ccccc3OC)n2)s1 | 69* | 0 | 0 | 94 | -1 | 8
Cc1cc2ccccn2c1C(=O)Nc1ccccc1 | 60* | 3 | 0 | 134* | 1 | -2
CC1CCN(c2ccccc2NC(=O)c2ccc(C#N)cc2F)CC1 | 71* | -4 | 0 | 93 | 2 | -12
COCCN(C(=O)COC(=O)c1cc2ccccc2cc1O)c1c(N)n(Cc2ccccc2)c(=O)[nH]c1=O | -1 | 1 | · | · | · | -6
c1cc(CNc2ccc3c(c2)OCCO3)ccn1 | 16 | -78* | 3 | 99 | 1 | 5
Cc1ccc(C(=O)Nc2sc(C)c(-c3ccccc3)c2C(N)=O)cc1[N+](=O)[O-] | 12 | -81* | 1 | 74 | 0 | -11
COc1ccc(NC(=O)Nc2ccon2)c(OC)c1 | 56* | -2 | 0 | 97 | 0 | -19
O=C(Nc1ccc(F)cc1F)c1cc(-c2ccco2)nc2ccccc12 | 45 | 13 | · | · | · | -8
COc1cc(OC)c2cc(C(=O)N/N=C/c3cccc(OC)c3O)[nH]c2c1 | 49* | -1 | · | · | 0 | -8
CC(Cc1cccnc1)NC(=O)c1cc(COc2ccc(F)cc2Cl)on1 (configuration not stated) | 19 | -1 | · | · | · | -1

Screening data as filed in PubChem BioAssay.
